Assay outcomes deposited in PubChem BioAssay by Broad Institute.
ERAP1 inh: inhibitors of human ERAP1 aminopeptidase. recombinant ERAP1, Leu-AMC fluorescence, 60 min. 340,000 compounds, 0.15% hits. AID 652197. Q9NZ08. inhibition, % at 10.7 µM;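 active = mean replicate inhibition of at least 30%, or all replicates individually reaching that 30% level; inactive = mean below 30% and not every replicate reaching it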;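 also: 0% = neutral control wells and 100% = L-leucinethiol positive control wells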
DENV2 CPE rescue: inhibitors of DENV2 cytopathic effect; DENV2-infected cells, cytopathic effect rescue, plate reader; CPE inhibition, % at 9.99 µM; 350,000 compounds, 1.7% hits; AID 651640; in the data active = CPE inhibition above about 20%, passing the limit was not always enough; tested in BHK-21 cells;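 also: 0% = median of neutral control wells and 100% = median of positive control wells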
SIRT5 block: sirtuin-5 (human) deacylase inhibition; 330,000 compounds, 1.1% hits; Purified SirT5, succinyl-peptide AMC, trypsin-coupled fluorescence; inhibition, % at 15 µM; Q9NXA8; AID 652115; in the data active = inhibition above about 15%
Target sequence (Q9NXA8 whole entry, looked up): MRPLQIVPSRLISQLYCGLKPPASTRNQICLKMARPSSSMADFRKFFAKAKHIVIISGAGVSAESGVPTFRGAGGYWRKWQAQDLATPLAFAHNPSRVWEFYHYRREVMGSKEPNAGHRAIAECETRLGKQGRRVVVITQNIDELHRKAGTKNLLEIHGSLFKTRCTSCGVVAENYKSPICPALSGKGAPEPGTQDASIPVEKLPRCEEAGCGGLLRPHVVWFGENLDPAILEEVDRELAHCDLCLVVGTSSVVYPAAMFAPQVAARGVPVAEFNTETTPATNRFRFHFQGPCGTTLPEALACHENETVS
S100A4 inh HTS: blocks human S100A4 binding to myosin IIA peptide. S100A4/TAMRA-MyoIIA peptide fluorescence polarization. 360,000 compounds, 0.14% hits. inhibition, % at 10.7 µM. P26447;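 active = mean inhibition of at least 70% across replicates, with every replicate also reaching that level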
Target sequence (P26447 whole entry, looked up): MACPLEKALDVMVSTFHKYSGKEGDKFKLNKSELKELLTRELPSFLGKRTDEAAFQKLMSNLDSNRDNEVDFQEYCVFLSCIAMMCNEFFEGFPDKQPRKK
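assay system = human S100A4 monomer with TAMRA-labelled myosin IIA peptide | also added = labelled myosin peptide probe, 5 nM | incubation = 5 min between mix addition and reading | control set = DMSO and TFP controls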
* = called active by the depositor; x = no result shown. This is a sample that favours compounds with a hit; in the whole collection about 2.9% have one here.

SMILES	ERAP1 inh	DENV2 CPE rescue	SIRT5 block	S100A4 inh HTS
COc1ccc2c3c([nH]c2c1)[C@@H](CO)N(C(=O)CN1CCOCC1)CC31CN(Cc2ccccc2)C1	-1.0	39.7*	-7.9	2.4
COc1ccc(NC(=O)Nc2ccc3c(c2)C(=O)N([C@@H](C)CO)C[C@@H](C)[C@@H](CN(C)Cc2ccc(C(=O)Nc4ccccc4N)cc2)O3)cc1	-1.8	-0.3	16.4*	10.0
COc1ccc2c3c([nH]c2c1)[C@@H](CO)N(C(=O)CN1CCOCC1)CC31CCN(Cc2ccccc2)CC1	0.3	-9.1	0.9	7.6
Cc1ccc(S(=O)(=O)N(C)C[C@H]2Oc3ccc(NS(=O)(=O)c4ccc(Cl)cc4)cc3CC(=O)N([C@@H](C)CO)C[C@H]2C)cc1	-2.4	26.6*	7.5	-4.9
C[C@@H]1CN([C@@H](C)CO)C(=O)Cc2cc(NC(=O)c3ccncc3)ccc2O[C@H]1CN(C)Cc1ccc(C(=O)Nc2ccccc2N)cc1	-0.1	72.0*	0.2	4.1
COc1ccc(S(=O)(=O)N[C@@H]2CC[C@@H](CC(=O)N3CCN(c4ccccc4)CC3)O[C@@H]2CO)cc1	1.2	-1.9	1.7	-4.8
Cc1ccc(S(=O)(=O)Nc2ccc3c(c2)CC(=O)N([C@@H](C)CO)C[C@@H](C)[C@@H](CN(C)S(=O)(=O)c2ccc(Cl)cc2)O3)cc1	x	-6.6	x	x
COc1ccc(NC(=O)Nc2ccc3c(c2)CC(=O)N([C@H](C)CO)C[C@@H](C)[C@H](CN(C)Cc2ccc(C(=O)Nc4ccccc4N)cc2)O3)cc1	3.7	55.4*	0.1	66.8
O=C(C[C@H]1CC[C@@H](NC(=O)Nc2cc(F)ccc2F)[C@H](CO)O1)NCCCN1CCOCC1	3.3	-4.0	-1.0	20.2
C[C@@H]1CN([C@H](C)CO)C(=O)Cc2cc(NC(=O)c3ccncc3)ccc2O[C@H]1CN(C)Cc1ccc(C(=O)Nc2ccccc2N)cc1	0.8	-1.9	x	0.5
COc1ccc2c3c([nH]c2c1)[C@@H](CO)N(C(=O)c1cccnc1)CC31CN(Cc2ccccc2)C1	-0.1	35.1*	0.6	-8.4
Cc1ccc(S(=O)(=O)Nc2ccc3c(c2)CC(=O)N([C@H](C)CO)C[C@H](C)[C@@H](CN(C)S(=O)(=O)c2ccc(C)cc2)O3)cc1	-1.5	66.9*	-0.9	7.3
CC(C)(C)S(=O)N1Cc2cc(C(=O)NCc3ccc4c(c3)OCO4)nc(-c3cccc(C#CCC4CCCC4)c3)c2[C@H]1CCO (some centres undefined)	-7.2	6.5	-2.5	-18.4
COc1ccc2c3c([nH]c2c1)[C@H](CO)N(C(=O)c1ccc(F)cc1)CC31CN(Cc2cccnc2)C1	-2.2	44.6*	-0.1	-27.6
CCOC(=O)CC1(CCc2ccccc2)Oc2ccccc2N1S(=O)(=O)c1ccc(C)cc1 (centres undefined)	0.6	-3.0	2.0	2.0
O=C(Nc1ccccc1F)N[C@@H]1CC[C@@H](CCNC(=O)C2CCC2)O[C@@H]1CO	-2.0	-7.2	-1.0	-1.0
CCC(=O)Nc1ccc2c(c1)C(=O)N(C)C[C@H](OC)[C@@H](C)CN(Cc1cccc(F)c1)[C@H](C)CO2	1.1	11.6	1.7	-18.4
CCOC(=O)CC1(C)Sc2ccccc2N1S(=O)(=O)c1ccc(C)cc1 (centres undefined)	1.9	63.2*	x	-4.2
CC(C)(C)S(=O)N1Cc2cc(C(=O)NCc3ccc4c(c3)OCO4)nc(-c3cccc(C#CCC4CCCC4)c3)c2[C@@H]1CCO (some centres undefined)	2.4	49.4*	4.5	-27.9
COc1ccc2c3c([nH]c2c1)[C@@H](CO)N(C(=O)c1cccnc1)CC31CCN(Cc2ccccc2)CC1	3.1	-25.5	2.6	-50.4
CC(C)NC(=O)Nc1ccc2c(c1)C(=O)N([C@H](C)CO)C[C@H](C)[C@H](CN(C)CC1CCCCC1)OCCCC[C@@H](C)O2	2.9	-3.1	-3.7	5.6
CCS(=O)(=O)Nc1ccc2c(c1)C(=O)N(C)[C@H]1CC[C@@H](CC(=O)NC)O[C@@H]1CO2	0.4	-6.0	-2.5	-2.1
O=C(C[C@H]1C[C@H]2c3cc(NC(=O)Cc4ccncc4)ccc3O[C@H]2[C@H](CO)O1)NCc1cc(F)ccc1F	0.7	-2.4	7.3	-5.7
Cc1ccc(S(=O)(=O)N(C)C[C@@H]2Oc3ccc(NC(=O)NC4CCCCC4)cc3CC(=O)N([C@@H](C)CO)C[C@@H]2C)cc1	-0.3	35.3*	-4.5	-0.5
Cc1ccc(S(=O)(=O)N(C)C[C@H]2Oc3ccc(NC(=O)NC4CCCCC4)cc3CC(=O)N([C@H](C)CO)C[C@H]2C)cc1	0.4	-3.1	2.5	-0.2
CCCCn1nnnc1C1(C)CCC(=O)N1CCOc1ccccc1 (centres undefined)	16.7	65.5*	x	2.0
